Test results from ChEMBL document CHEMBL1141626, “Thiosemicarbazones active against Clostridium difficile” (2008).
Converted amounts (≈) assume the structure as drawn. The source made the active and inactive calls. The rule behind the calls is not given here.

Assays:
[1] = system: Staphylococcus aureus; experiment: Antimicrobial activity against methicillin-resistant Staphylococcus aureus E1 after 24 hrs; assay type: functional
How it was run: (§1)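 MIC by dilution in nutrient broth. Anaerobic organisms were incubated in an anaerobic cabinet. Controls were the same organisms incubated without test compound.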

[2] = system: Cutibacterium acnes; experiment: Antimicrobial activity against Propionibacterium acnes C5 after 48 hrs; assay type: functional; how it was run: as §1
[3] = system: Staphylococcus aureus; experiment: Antimicrobial activity against Staphylococcus aureus ATCC 6538 after 24 hrs; assay type: functional; details: ATCC 6538, 24 h; how it was run: as §1
[4] = system: Clostridioides difficile; experiment: Antimicrobial activity against Clostridium difficile Z162 after 48 hrs; assay type: functional
How it was run: (§2)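 Anaerobes incubated in an anaerobic cabinet for broth MIC determination. Drug-free incubations of the same organisms served as controls. Value is the minimum inhibitory concentration.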

[5] = system: Staphylococcus epidermidis; experiment: Antimicrobial activity against Staphylococcus epidermidis 4 after 24 hrs; assay type: functional; how it was run: as §1
[6] = system: Staphylococcus aureus; experiment: Antimicrobial activity against Staphylococcus aureus H1 after 24 hrs; assay type: functional; how it was run: as §1
[7] = system: Clostridioides difficile; experiment: Antimicrobial activity against Clostridium difficile NCTC 11204 after 48 hrs; assay type: functional; details: NCTC 11204, 48 h; how it was run: as §2
[8] = system: Staphylococcus epidermidis; experiment: Antimicrobial activity against Staphylococcus epidermidis NCTC 11047 after 24 hrs; assay type: functional; details: NCTC 11047, 24 h; how it was run: as §1
[9] = system: Clostridioides difficile; experiment: Antimicrobial activity against Clostridium difficile Z229 after 48 hrs; assay type: functional; how it was run: as §2
[10] = system: Staphylococcus aureus; experiment: Antimicrobial activity against Staphylococcus aureus K1 after 24 hrs; assay type: functional; how it was run: as §1
[11] = system: Staphylococcus epidermidis; experiment: Antimicrobial activity against Staphylococcus epidermidis 9 after 24 hrs; assay type: functional; how it was run: as §1
[12] = system: Cutibacterium acnes; experiment: Antimicrobial activity against Propionibacterium acnes B5 after 48 hrs; assay type: functional; how it was run: as §2
[13] = system: Clostridioides difficile; experiment: Antimicrobial activity against Clostridium difficile O27 after 48 hrs; assay type: functional; how it was run: as §2
[14] = system: Staphylococcus aureus; experiment: Antimicrobial activity against methicillin-resistant Staphylococcus aureus A1 after 24 hrs; assay type: functional; how it was run: as §1
[15] = system: Cutibacterium acnes; experiment: Antimicrobial activity against Propionibacterium acnes C3 after 48 hrs; assay type: functional; how it was run: as §1
[16] = system: Cutibacterium acnes; experiment: Antimicrobial activity against Propionibacterium acnes NCTC 737 after 48 hrs; assay type: functional; details: NCTC 737, 48 h; how it was run: as §1
[17] = system: Staphylococcus aureus; experiment: Antimicrobial activity against methicillin-resistant Staphylococcus aureus C3 after 24 hrs; assay type: functional; how it was run: as §1
[18] = system: Bacillus subtilis; experiment: Antimicrobial activity against Bacillus subtilis; assay type: functional, organism-based
[19] = system: Escherichia coli; experiment: Antimicrobial activity against Escherichia coli; assay type: functional, organism-based
[20] = system: Trichophyton mentagrophytes; experiment: Antimicrobial activity against Trichophyton mentagrophytes; assay type: functional, organism-based
[21] = system: Streptococcus pyogenes; experiment: Antimicrobial activity against Streptococcus pyogenes; assay type: functional, organism-based
[22] = system: Staphylococcus aureus; experiment: Antimicrobial activity against Micrococcus pyogenes; assay type: functional, organism-based
[23] = system: Candida albicans; experiment: Antimicrobial activity against Candida albicans; assay type: functional, organism-based

SMILES | MIC [1] | MIC [2] | MIC [3] | MIC [4] | MIC [5] | MIC [6] | MIC [7] | MIC [8] | MIC [9] | MIC [10] | MIC [11] | MIC [12] | MIC [13] | MIC [14] | MIC [15] | MIC [16] | MIC [17] | other results
CC(C)NC(=S)N/N=C/c1ccc([N+](=O)[O-])o1 | > 256 µg/mL | 64 µg/mL (≈ 250 µM) | 64 µg/mL (≈ 250 µM) | > 256 µg/mL | > 256 µg/mL | 128 µg/mL (≈ 499 µM) | > 256 µg/mL | 64 µg/mL (≈ 250 µM) | 128 µg/mL (≈ 499 µM) | > 256 µg/mL | > 256 µg/mL | > 256 µg/mL | 64 µg/mL (≈ 250 µM) | > 256 µg/mL | 32 µg/mL (≈ 125 µM) | 64 µg/mL (≈ 250 µM) | > 256 µg/mL | –
CC(C)NC(=S)N/N=C/C=C/c1ccc([N+](=O)[O-])o1 | > 256 µg/mL | 64 µg/mL (≈ 227 µM) | > 256 µg/mL | > 256 µg/mL | 64 µg/mL (≈ 227 µM) | 256 µg/mL (≈ 907 µM) | > 256 µg/mL | 64 µg/mL (≈ 227 µM) | 64 µg/mL (≈ 227 µM) | > 256 µg/mL | > 256 µg/mL | 32 µg/mL (≈ 113 µM) | 64 µg/mL (≈ 227 µM) | > 256 µg/mL | 32 µg/mL (≈ 113 µM) | 32 µg/mL (≈ 113 µM) | > 256 µg/mL | –
CCNC(=S)N/N=C/c1ccc([N+](=O)[O-])o1 | 64 µg/mL (≈ 264 µM) | 32 µg/mL (≈ 132 µM) | 32 µg/mL (≈ 132 µM) | 128 µg/mL (≈ 528 µM) | 32 µg/mL (≈ 132 µM) | 16 µg/mL (≈ 66 µM) | 64 µg/mL (≈ 264 µM) | 32 µg/mL (≈ 132 µM) | 8 µg/mL (≈ 33 µM) | 64 µg/mL (≈ 264 µM) | 64 µg/mL (≈ 264 µM) | 32 µg/mL (≈ 132 µM) | 64 µg/mL (≈ 264 µM) | 64 µg/mL (≈ 264 µM) | 2 µg/mL (≈ 8.26 µM) | 16 µg/mL (≈ 66 µM) | 64 µg/mL (≈ 264 µM) | Activity [18]: Active; Activity [19]: Active; Activity [20]: Active; Activity [21]: Active; Activity [22]: Active; Activity [23]: Active
CNC(=S)N/N=C/C=C/c1ccco1 | > 256 µg/mL | 1 µg/mL (≈ 4.78 µM) | > 256 µg/mL | > 256 µg/mL | 128 µg/mL (≈ 612 µM) | > 256 µg/mL | > 256 µg/mL | > 256 µg/mL | 128 µg/mL (≈ 612 µM) | > 256 µg/mL | > 256 µg/mL | 32 µg/mL (≈ 153 µM) | 64 µg/mL (≈ 306 µM) | > 256 µg/mL | 16 µg/mL (≈ 76.5 µM) | 32 µg/mL (≈ 153 µM) | > 256 µg/mL | –
CC(C)(C)NC(=S)N/N=C/C=C/c1ccc([N+](=O)[O-])o1 | > 256 µg/mL | 16 µg/mL (≈ 54 µM) | > 256 µg/mL | 128 µg/mL (≈ 432 µM) | > 256 µg/mL | 64 µg/mL (≈ 216 µM) | > 256 µg/mL | > 256 µg/mL | 64 µg/mL (≈ 216 µM) | 32 µg/mL (≈ 108 µM) | > 256 µg/mL | 32 µg/mL (≈ 108 µM) | 64 µg/mL (≈ 216 µM) | > 256 µg/mL | 8 µg/mL (≈ 27 µM) | 16 µg/mL (≈ 54 µM) | > 256 µg/mL | –
CNC(=S)N/N=C/c1ccc([N+](=O)[O-])o1 | 64 µg/mL (≈ 280 µM) | 64 µg/mL (≈ 280 µM) | 64 µg/mL (≈ 280 µM) | > 256 µg/mL | 32 µg/mL (≈ 140 µM) | 64 µg/mL (≈ 280 µM) | > 256 µg/mL | 16 µg/mL (≈ 70.1 µM) | 64 µg/mL (≈ 280 µM) | 128 µg/mL (≈ 561 µM) | 128 µg/mL (≈ 561 µM) | 64 µg/mL (≈ 280 µM) | 64 µg/mL (≈ 280 µM) | 64 µg/mL (≈ 280 µM) | 16 µg/mL (≈ 70.1 µM) | 16 µg/mL (≈ 70.1 µM) | > 256 µg/mL | –
